This is an account of results in publication PMC6923798 (Bioorganic chemistry, 2018).

One experiment has as its system Jurkat. Description: MTT anti-proliferative assay. The experiment is classed as cell-based, human. Conditions: read-out: IC50 ± SD, Jurkat.
In experiment [1] the test system is full NCI panel of 60 cell lines. In words: NCI in vitro one dose anticancer assay. It counts as cell-based, human. Conditions: 48 h; for inhibition at 10 µM: Homo sapiens, 60 cell, read-out: Mean growth inhibition %. In outline: (§1)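 NCI protocol. Test compound added once at 10−5 M to ~60 human tumour lines from nine subpanels. Incubated 48 h at 37 °C, 5% CO2, 95% air, 100% relative humidity. Endpoint by sulforhodamine B protein staining with spectrophotometric absorbance. Growth of treated cells reported as percent of untreated cells.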

The next experiment has as its target EGFR (Homo sapiens, UniProt P00533). Description: EGFR kinase assay. The experiment is classed as biochemical.
In the next experiment the test system is K-562. In words: MTT anti-proliferative assay. It counts as cell-based, human. Conditions: read-out: IC50 ± SD, K-562. (In general: Tetrazolium dyes change colour on reduction, which living cells bring about.)
The next experiment deals with STAT3. In words: STAT3 activation assay. The conditions noted are these: K-562 cells, 10 μM, 24 h, nuclear extracts. The experiment is classed as cell-based, human. The essentials: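 K562 cells seeded overnight in 10 cm plates, then given vehicle, test compound (10 μM) or WP1066 (positive control) for 24 h. Nuclear fractions extracted by kit. STAT3 activation measured in nuclear extracts by TransAM STAT3 ELISA per manufacturer. Mean ± SD of three independent experiments, each in triplicate.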

Another experiment deals with c-Src (Homo sapiens, UniProt P12931). In words: Src kinase assay. The experiment is classed as biochemical.
The next experiment relates to KG-1a. In words: MTT anti-proliferative assay. Conditions: read-out: IC50 ± SD, KG-1a. It counts as cell-based, human.
A further experiment relates to SR cell line. In words: NCI in vitro one dose anticancer assay. It counts as cell-based. Conditions: Homo sapiens, 48 h, read-out: % growth inhibition. In outline: as §1
In another experiment the test system is IL-6. In words: IL-6 ELISA in K-562 cells. The experiment is classed as cell-based, human. Conditions: Homo sapiens, K562, 24 h, read-out: IL-6 protein levels (% of control). The essentials: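 K-562 cells exposed 24 h to vehicle (DMSO), test compound at 10 μM or dexamethasone (positive control). IL-6 secreted into cell-free supernatant quantified by human IL-6 ELISA kit. Expressed as % of vehicle control, mean ± SD of three independent experiments, each in triplicate. Time course: in 12-well plates, medium changed when compound (10 μM) added, and media sampled at 0, 1, 4, 8, 12, 24, 48 h.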
(In general: ELISA stands for enzyme-linked immunosorbent assay.)

For the next experiment, the system named is RPMI-8226 cell line. Description: NCI in vitro one dose anticancer assay. It counts as cell-based. The conditions noted are these: Homo sapiens, RPMI-8226, 48 h, read-out: % growth inhibition. In outline:
as §1

A further experiment has as its system K-562 cell line. Description: NCI in vitro one dose anticancer assay. It counts as cell-based. Conditions: Homo sapiens, K562, 48 h, read-out: % growth inhibition. In outline: as §1
A further experiment relates to MOLT-4 cell line. Description: NCI in vitro one dose anticancer assay. The experiment is classed as cell-based. Conditions: Homo sapiens, MOLT-4, 48 h, read-out: % growth inhibition. The essentials:
as §1

Like-named read-outs stand apart in the source and are kept apart here.

Sequence of EGFR (P00533 25-1210): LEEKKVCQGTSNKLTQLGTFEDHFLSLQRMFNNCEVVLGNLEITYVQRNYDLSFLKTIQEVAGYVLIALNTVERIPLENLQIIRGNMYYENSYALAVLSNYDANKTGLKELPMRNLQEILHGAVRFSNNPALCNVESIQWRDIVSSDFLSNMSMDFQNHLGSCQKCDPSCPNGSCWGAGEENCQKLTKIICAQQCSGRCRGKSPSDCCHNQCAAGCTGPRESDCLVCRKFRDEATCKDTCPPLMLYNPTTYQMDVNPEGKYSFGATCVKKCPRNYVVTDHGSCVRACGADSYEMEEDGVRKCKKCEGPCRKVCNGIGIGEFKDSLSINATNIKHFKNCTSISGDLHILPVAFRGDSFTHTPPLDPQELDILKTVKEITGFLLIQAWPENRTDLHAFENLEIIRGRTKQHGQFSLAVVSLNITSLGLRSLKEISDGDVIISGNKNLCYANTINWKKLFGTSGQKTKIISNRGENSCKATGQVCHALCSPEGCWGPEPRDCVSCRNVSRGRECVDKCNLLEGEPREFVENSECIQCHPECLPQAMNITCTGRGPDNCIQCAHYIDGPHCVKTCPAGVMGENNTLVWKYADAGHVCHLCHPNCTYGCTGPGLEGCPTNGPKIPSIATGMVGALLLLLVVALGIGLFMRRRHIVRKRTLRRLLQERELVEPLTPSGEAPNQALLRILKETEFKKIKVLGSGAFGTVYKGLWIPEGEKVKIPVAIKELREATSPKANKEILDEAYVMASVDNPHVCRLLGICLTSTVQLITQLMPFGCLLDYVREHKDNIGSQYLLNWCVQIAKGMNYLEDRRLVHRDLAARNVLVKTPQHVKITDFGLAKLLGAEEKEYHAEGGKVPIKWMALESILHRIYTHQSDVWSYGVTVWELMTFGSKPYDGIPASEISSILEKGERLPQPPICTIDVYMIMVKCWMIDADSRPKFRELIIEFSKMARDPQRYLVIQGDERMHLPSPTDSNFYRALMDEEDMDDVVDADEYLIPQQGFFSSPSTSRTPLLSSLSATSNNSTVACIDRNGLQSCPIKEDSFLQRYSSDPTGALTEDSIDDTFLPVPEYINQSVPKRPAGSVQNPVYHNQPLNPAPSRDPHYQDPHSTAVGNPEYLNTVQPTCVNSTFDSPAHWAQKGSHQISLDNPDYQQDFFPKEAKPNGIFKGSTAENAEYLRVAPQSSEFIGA
Sequence of c-Src (P12931 whole entry): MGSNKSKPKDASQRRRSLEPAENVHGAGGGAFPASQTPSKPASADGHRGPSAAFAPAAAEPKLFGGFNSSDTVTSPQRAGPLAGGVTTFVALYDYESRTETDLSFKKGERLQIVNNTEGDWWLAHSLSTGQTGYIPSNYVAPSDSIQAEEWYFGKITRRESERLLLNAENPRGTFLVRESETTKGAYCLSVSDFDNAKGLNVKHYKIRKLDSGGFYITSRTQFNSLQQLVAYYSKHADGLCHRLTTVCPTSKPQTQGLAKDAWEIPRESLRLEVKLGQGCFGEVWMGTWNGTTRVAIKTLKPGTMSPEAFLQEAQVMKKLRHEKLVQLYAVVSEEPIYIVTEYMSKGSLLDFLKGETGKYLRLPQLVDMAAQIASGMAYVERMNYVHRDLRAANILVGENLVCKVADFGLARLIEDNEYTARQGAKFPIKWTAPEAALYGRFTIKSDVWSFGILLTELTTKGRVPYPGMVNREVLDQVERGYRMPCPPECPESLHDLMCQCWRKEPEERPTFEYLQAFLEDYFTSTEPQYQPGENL

By IC50 is commonly meant the concentration that inhibits the measured activity by half. As to `O=C(CSc1nnc(-c2ccccc2)o1)Nc1ccc(C(=O)C=Cc2ccccc2)cc1` [Compound 8a, N-(4-(3-Phenyl)acryloyl)phenyl-2-((5-phenyl-1,3,4-oxadiazol-2-yl)thio)-acetamide], the IC50 in the experiment on Jurkat (MTT, 24 h treatment) amounted to 8.47 ± 1.03 µM; on EGFR (read-out: EGFR (IC50 μM), PGT substrate, ATP 50 μM), 1.23 ± 0.25 µM; in the experiment with K-562 (MTT, 24 h treatment) it was 7.21 ± 0.35 µM; on c-Src (read-out: Src (IC50 μM), PGT substrate, ATP 50 μM), 4.5 ± 1.2 µM; with KG-1a (MTT, 24 h treatment), 8.85 ± 0.22 µM. In experiment [1] (10 μM, SRB, mean over NCI 60 cell line panel), the “Mean growth inhibition %” value was 37.77%. In the experiment on STAT3, the “inhibition of STAT3 activation” value was “most effective”.
In general, inhibition refers to the change of the read-out against control, counted positive when it falls. Consider `O=C(CSc1nnc(-c2ccc(Cl)cc2)o1)Nc1ccc(C(=O)C=Cc2ccccc2)cc1` [Compound 8e, 2-((5-(4-Chlorophenyl)-1,3,4-oxadiazol-2-yl)thio)-N-(4-cinnamoylphenyl)acetamide], for which the half-maximal inhibitory concentration (IC50) is over 100 µM in the experiment with Jurkat (Homo sapiens, Jurkat, 24 h); 59.4 ± 5.63 µM against EGFR; 93.3 ± 5.21 µM in the experiment with K-562 (Homo sapiens, K562, 24 h); 74.4 ± 3.6 µM against c-Src; over 100 µM in the experiment on KG-1a (Homo sapiens, KG-1a, 24 h). Moreover, the inhibition at 10 µM with SR cell line fell in the range of 32.9 to 160%; in the experiment with RPMI-8226 cell line, 31.3 to 144%. In the experiment with IL-6, the activity at 10 µM is 82 to 98%.
In the case of `COc1ccc(-c2nnc(SCC(=O)Nc3ccc(C(=O)C=Cc4cc(OC)c(OC)c(OC)c4)cc3)o2)cc1` [Compound 8n, 2-(5-(4-Methoxyphenyl)-1,3,4-oxadiazol-2-ylthio)-N-(4-(3-(3,4,5-tri-methoxyphenyl)acryloyl)phenyl)acetamide], the concentration for half-maximal inhibition (IC50) with Jurkat (Homo sapiens, Jurkat, 24 h) was determined as 13.15 ± 0.08 µM; on EGFR, 2.35 ± 0.95 µM; in the experiment with K-562 (Homo sapiens, K562, 24 h), 10.2 ± 0.94 µM; against c-Src, 6.24 ± 0.86 µM; with KG-1a (Homo sapiens, KG-1a, 24 h) it was 16 ± 0.96 µM. Moreover, the results for the inhibition at 10 µM (in the experiment on SR cell line; in [1]; in the experiment with K-562 cell line) were 32.9 to 160%, 27.3% and 35.8 to 152%, respectively. Also, the activity at 10 µM in the experiment on IL-6 lay within 20 to 23%. Further, the “inhibition of STAT3 activation” value in the experiment with STAT3 was “most effective”.
For `COc1ccc(-c2nnc(SCC(=O)Nc3ccc(C(=O)C=Cc4ccc(Cl)cc4)cc3)o2)cc1OC` [Compound 8p, N-(4-(3-(4-chlorophenyl)acryloyl)phenyl)-2-((5-(3,4-dimethoxyphenyl)-1,3,4-oxadiazol-2-yl)thio)acetamide], the inhibition at 10 µM in the experiment with MOLT-4 cell line was 31.9 to 108%; in the experiment with SR cell line, 32.9 to 160%; in [1], 28.2%; with RPMI-8226 cell line it was 31.3 to 144%. The half-maximal inhibitory concentration (IC50) in the experiment with Jurkat (Homo sapiens, Jurkat, 24 h) came to 17.2 ± 0.79 µM; against EGFR it was 13.3 ± 0.65 µM; in the experiment with K-562 (Homo sapiens, K562, 24 h) it was 16.1 ± 1.08 µM; at c-Src, 13.7 ± 0.89 µM; with KG-1a (Homo sapiens, KG-1a, 24 h), 22.5 ± 1.07 µM. The activity at 10 µM in the experiment on IL-6 was in the range of 30 to 75%. In addition, in the experiment on STAT3, the “inhibition of STAT3 activation” value was “moderate activities”.
For `COc1ccc(-c2nnc(SCC(=O)Nc3ccc(C(=O)C=Cc4cc(OC)c(OC)c(OC)c4)cc3)o2)cc1OC` [Compound 8s, 2-((5-(3,4-Dimethoxyphenyl)-1,3,4-oxadiazol-2-yl)thio)-N-(4-(3-(3,4,5-trimethoxyphenyl)acryloyl)phenyl)acetamide], the concentration for half-maximal inhibition (IC50) was 25.1 ± 0.45 µM in the experiment on Jurkat (Homo sapiens, Jurkat, 24 h); 12.3 ± 0.8 µM against EGFR; 15.1 ± 0.25 µM with K-562 (Homo sapiens, K562, 24 h); 15.3 ± 1.25 µM against c-Src; 32.1 ± 0.64 µM in the experiment on KG-1a (Homo sapiens, KG-1a, 24 h). Also, the inhibition at 10 µM in the experiment on SR cell line lay in the range of 32.9 to 160%; in the experiment with K-562 cell line it was 35.8 to 152%; with RPMI-8226 cell line, 31.3 to 144%. Moreover, the activity at 10 µM in the experiment with IL-6 fell in the range of 30 to 75%. For the same molecule, the “inhibition of STAT3 activation” value in the experiment with STAT3 is reported as “moderate activities”.
Consider `COc1cc(C=CC(=O)c2ccc(NC(=O)CSc3nnc(-c4cc(OC)c(OC)c(OC)c4)o3)cc2)cc(OC)c1OC` [Compound 8x, 2-((5-(3,4,5-Trimethoxyphenyl)-1,3,4-oxadiazol-2-yl)thio)-N-(4-(3-(3,4,5-trimethoxyphenyl)acryloyl)phenyl)acetamide], for which the half-maximal inhibitory concentration (IC50) with Jurkat (Homo sapiens, Jurkat, 24 h) amounted to 69.17 ± 0.15 µM; against EGFR, 20.5 ± 1.35 µM; with K-562 (Homo sapiens, K562, 24 h) it was 62.1 ± 3.07 µM; against c-Src, 35.1 ± 3.26 µM; in the experiment with KG-1a (Homo sapiens, KG-1a, 24 h), 71.5 ± 1.18 µM. Also, the inhibition at 10 µM lay in the range of 32.9 to 160% with SR cell line and 31.3 to 144% in the experiment on RPMI-8226 cell line. Besides, the activity at 10 µM with IL-6 was in the range of 30 to 75%. Further, the “inhibition of STAT3 activation” value in the experiment with STAT3 is “moderate activities”.
